This is a sample that favours compounds with a hit; in the whole collection about 1.2% have one here.
HKDC1 inh – inhibitors of human hexokinase HKDC1; Q2TB90; recombinant HKDC1, G6PDH/diaphorase resazurin coupled fluorescence; inhibition, % at 20 µM; 340,000 tested, 0.16% active; AID 493160;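 active = inhibition above about 35% when tested at 20 µM, limit read from the data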;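 also: plate controls were DMSO wells with enzyme for no effect and DMSO wells lacking enzyme for full effect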
Target sequence (Q2TB90 whole entry, looked up): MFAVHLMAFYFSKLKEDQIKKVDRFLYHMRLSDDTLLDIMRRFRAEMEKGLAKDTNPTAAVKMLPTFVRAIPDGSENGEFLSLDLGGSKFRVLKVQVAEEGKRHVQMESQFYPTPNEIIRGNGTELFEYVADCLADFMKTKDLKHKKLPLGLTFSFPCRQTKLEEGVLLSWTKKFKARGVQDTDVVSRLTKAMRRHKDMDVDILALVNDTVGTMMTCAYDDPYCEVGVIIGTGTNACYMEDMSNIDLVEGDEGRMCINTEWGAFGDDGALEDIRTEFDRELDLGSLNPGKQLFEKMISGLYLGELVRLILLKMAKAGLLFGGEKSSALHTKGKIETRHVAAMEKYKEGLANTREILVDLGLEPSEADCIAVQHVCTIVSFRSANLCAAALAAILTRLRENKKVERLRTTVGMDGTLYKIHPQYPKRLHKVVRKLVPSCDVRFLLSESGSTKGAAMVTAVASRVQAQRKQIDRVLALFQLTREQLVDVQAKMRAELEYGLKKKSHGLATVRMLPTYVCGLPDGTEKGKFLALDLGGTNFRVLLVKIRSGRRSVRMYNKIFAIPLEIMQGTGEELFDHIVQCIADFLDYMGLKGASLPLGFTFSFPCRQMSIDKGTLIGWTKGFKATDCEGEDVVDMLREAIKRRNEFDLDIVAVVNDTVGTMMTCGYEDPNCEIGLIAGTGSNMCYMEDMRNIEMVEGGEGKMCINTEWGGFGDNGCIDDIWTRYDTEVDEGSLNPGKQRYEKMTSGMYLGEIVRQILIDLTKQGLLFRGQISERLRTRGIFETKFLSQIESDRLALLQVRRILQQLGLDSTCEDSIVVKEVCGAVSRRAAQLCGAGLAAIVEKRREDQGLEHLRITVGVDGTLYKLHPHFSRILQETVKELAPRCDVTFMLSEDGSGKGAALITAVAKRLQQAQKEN
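Assay system: recombinant HKDC1 hexokinase; detection: coupled resazurin fluorescence, excitation 525 nm, emission 613 nm; benchmarks: DMSO-plus-enzyme-mix negative control, buffer-substituted positive control; compound dosing: single 20 µM dose; schedule: 90 min at room temperature in dark; also added: glucose plus 1 mM ATP as hexokinase substrates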
PfGluPho inh – PfG6PD (Plasmodium falciparum) enzyme inhibition | PfGluPho enzyme, NADPH resazurin-diaphorase fluorescence | inhibition, % at 20 µM | 350,000 tested, 0.78% active;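 active = inhibition reaching at least a set limit at 20 µM in the primary screen, cut at about 59% in these data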;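 also: 0% = DMSO wells with substrate and 100% = DMSO wells lacking glucose-6-phosphate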
Tb hexokinase – blocks Trypanosoma brucei hexokinase 1 activity. recombinant TbHK1, G6PDH-coupled NADH A340. inhibition, % at 10 µM. 220,000 tested, 0.11% active. AID 1430;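 active = inhibition of 50% or more in the single-dose primary screen; inactive = inhibition below 50%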
G6PDH CS – counter-screen for G6PDH assay hits: L. mesenteroides G6PDH inhibition; AID 1020; Purified L. mesenteroides G6PDH, diaphorase/resazurin coupled fluorescence, 45 min; inhibition, % at 5 µM; 200,000 tested, 0.12% active; in the data active = inhibition above about 50%
Diaphorase inh – inhibits diaphorase or chemically oxidizes, flagging diaphorase assay artifacts; AID 1217; diaphorase resazurin-to-resorufin fluorescence, NADH, 16 min; bacterial (C. kluyveri) enzyme, not human; 190,000 tested, 0.69% active; inhibition, % at 20 µM;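 active = primary screen inhibition at 20 µM above a set limit, cut at about 50% in these data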;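 also: plate controls were DMSO with full reaction for no effect and wells lacking NADH for full effect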
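controls = No-NADH positive control and DMSO neutral control | system = Clostridium kluyveri diaphorase enzyme | timing = reaction incubation of 16 min at room temperature | signal = resorufin fluorescence 544/590 nm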
PfG6PD confirm – PfG6PD inhibition, single-dose confirmed; recombinant PfGluPho, NADPH-diaphorase-resazurin fluorescence; AID 504753; 2,400 tested, 34% active; inhibition, % at 20 µM; shares compounds with PfGluPho inh;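 active = inhibition of at least 50% at 20 µM in any single replicate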;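 also: 0% = DMSO with substrate and 100% = DMSO lacking glucose-6-phosphate substrate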
Diaphorase 10uM – diaphorase inhibition or oxidation at 10 uM NADPH. shares compounds with PfGluPho inh. diaphorase-coupled resazurin reduction, fluorescence, NADPH 10 uM. inhibition, % at 20 µM. 820 tested, 39% active. AID 504862;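 active = average inhibition reaching 50% or more with the compound at 20 µM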;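 also: resorufin red fluorescence formed as diaphorase reduces resazurin using NADPH; 0% = DMSO with enzyme and 100% = DMSO without enzyme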
Diaphorase 30uM – diaphorase inhibition or oxidation at 30 uM NADPH | shares compounds with PfGluPho inh | Diaphorase/resazurin coupled assay, resorufin fluorescence | inhibition, % at 20 µM | 820 tested, 29% active;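 active = inhibition averaging 50% or more, tested at 20 µM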;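 also: 0% = DMSO with enzyme and 100% = DMSO wells lacking diaphorase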
* marks the source's active call; other numbers are inactive results; nt = no result shown.

SMILES	HKDC1 inh	PfGluPho inh	Tb hexokinase	G6PDH CS	Diaphorase inh	PfG6PD confirm	others
Cc1nc(NC(=O)c2ccc(Cl)cc2)sc1Cc1ccc2c(c1)OCO2	-12.9	59.6*	17.9	0.2	20.0	29.3
COc1ccc(/C=C/c2nc3ccccc3n2Cc2ccccc2OC)cc1	-4.6	76.3*	-18.2	4.0	14.1	22.4
Cc1ccccc1OCC(=O)Nc1ccc([N+](=O)[O-])cc1	-5.1	-2.2	nt	nt	nt	nt
COC(=O)c1c(-c2cccnc2)csc1NC(=O)c1cc(C)on1	1.1	62.4*	-20.5	-39.9	19.1	16.3
Cc1ccc(S(=O)(=O)c2nnn3c2nc(N2CCCCC2)c2ccccc23)cc1	-5.4	72.2*	21.9	-1.5	1.5	24.9
COc1c(C)cccc1C(=O)Nc1ccc(N2CCOCC2)c(Cl)c1	-6.7	68.3*	-5.8	7.1	2.0	38.7
C[C@H]1CN([C@@H](C)CO)C(=O)CCCn2nncc2CO[C@H]1CN(C)S(=O)(=O)c1ccc2ccccc2c1	nt	4.3	nt	nt	nt	nt
CCOC(=O)c1c(C)[nH]c2cc(Br)c(O)cc12	6.0	17.5	-6.9	3.7	27.9	nt
CN(C)c1ccc(C(=S)NCc2ccco2)cc1	-4.3	63.1*	-19.2	-14.9	16.4	3.0
N#CC1=C2SCN(c3ccccc3)CN2C(=O)CC1c1ccccc1Cl (stereo not drawn)	6.2	74.5*	-7.6	5.2	34.0	12.7
Cc1c(NS(=O)(=O)c2ccc(N3CCCCC3)c([N+](=O)[O-])c2)c(=O)n(-c2ccccc2)n1C	0.0	-11.1	-0.3	5.6	27.7	nt
Cc1cccc(NC(=O)CNC(=O)COC(=O)C2CC2C)c1C (stereo not drawn)	-4.0	-2.3	nt	nt	nt	nt
Cc1ccsc1/C=N/NC(=O)CSCc1ccc(Cl)cc1	-2.5	114.4*	-11.8	-2.0	4.5	65.0*	Diaphorase 10uM=78.2*;Diaphorase 30uM=57.5*
CC(=O)c1ccc(NC(=S)NCCc2ccc(S(N)(=O)=O)cc2)cc1	-0.2	-15.3	-8.4	1.3	12.2	nt
COc1cc(/C=C2\CC/C(=C\c3cc(OC)c(O)c(OC)c3)C2=O)cc(OC)c1O	28.7	63.1*	-9.9	56.3*	70.7*	67.2*	Diaphorase 10uM=18.4;Diaphorase 30uM=17.1
COC(=O)c1c(NC(=O)CCC(=O)O)sc(Cc2ccccc2)c1C	-0.7	-33.9	-11.8	nt	nt	nt
Cc1ccc(/C=C/C(=O)OCC(=O)c2ccc3c(c2)NC(=O)CO3)o1	-4.1	70.6*	nt	nt	nt	-9.0
Cc1ccc(-c2nc3n(n2)Cc2ccccc2-3)cc1	-1.5	76.6*	-6.3	0.1	1.1	37.4
N#CC1=C2SCN(c3ccccc3)CN2C(=O)CC1c1c(Cl)cccc1Cl (stereo not drawn)	7.4	85.5*	-11.4	0.3	50.9*	30.4
O=C(CN1CCN(C(C(=O)Nc2cc(C(F)(F)F)ccc2Cl)c2ccccc2)CC1)NC1CC1 (stereo not drawn)	2.9	6.8	nt	nt	nt	nt
O=C(Nc1ccc2nsnc2c1)N1CCCCC1	4.8	-0.6	-19.8	11.2	31.9	nt
COC(=O)COc1ccc(-n2cnnn2)cc1	0.2	-3.5	0.6	6.5	10.9	nt
CCC(C)(C)n1nnnc1C(c1ccc2ncccc2c1)N1CCN(c2ccc(O)cc2)CC1 (stereo not drawn)	8.1	45.5	-9.2	nt	nt	34.6
CC(=O)CSc1ccc(-c2nc3ccccc3[nH]2)cn1	0.5	9.2	nt	nt	nt	nt
CCOC(=O)c1c(C)n(-c2ccc(C)cc2)c2c(C(C(C)=O)C(=O)O)c(Br)c(O)c(O)c12 (stereo not drawn)	11.0	104.9*	1.7	8.6	72.3*	101.2*	Diaphorase 10uM=45.8;Diaphorase 30uM=25.7
SMILES	HKDC1 inh	PfGluPho inh	Tb hexokinase	G6PDH CS	Diaphorase inh	PfG6PD confirm	others
Cc1c(/C=N/O)c2ccccn2c1C(=O)c1ccc(F)cc1	4.4	76.4*	nt	nt	nt	42.2
CC1CCN(c2ccc(C(=O)Nc3ccc4c(c3)OCO4)cc2[N+](=O)[O-])CC1	-4.3	61.6*	26.5	-18.9	27.2	-13.2
Cc1ccc2[nH]c3c(c2c1)CCC3=O	-4.4	-3.0	-7.1	0.1	3.7	nt
NS(=O)(=O)c1ccc(O)c(NC(=O)c2ccc([N+](=O)[O-])o2)c1	-9.9	77.7*	-9.9	nt	nt	14.3
CCN(CC(=O)Nc1c(F)cccc1F)C(=O)CNC(=O)c1ccc(C)s1	4.3	-1.8	nt	nt	nt	nt
COCOCCn1cc(CN2CCS(=O)(=O)N(Cc3ccc(-c4ccc(Cl)c(Cl)c4)cc3)C(C(C)C)C2=O)nn1 (stereo not drawn)	nt	26.0	nt	nt	nt	nt
Cc1ccc(-c2c(C(=O)N/N=C/c3cccc(Cl)c3)nnn2-c2nonc2N)cc1	2.5	144.8*	nt	nt	nt	110.3*	Diaphorase 10uM=99.3*;Diaphorase 30uM=83.6*
COc1ccccc1C(=O)NCCc1c(C)[nH]c2c(C)ccc(F)c12	-10.5	18.2	-10.6	-1.1	4.0	nt
O=C(O)c1cc2c(cn1)[nH]c1ccccc12	2.5	-5.1	nt	nt	nt	nt
c1ccc(C2Nc3cccc4cccc(c34)N2)cc1	13.0	55.3	nt	nt	nt	nt
CN1CCN(c2nc3ccccc3nc2C(C#N)S(=O)(=O)c2ccccc2)CC1 (stereo not drawn)	3.0	4.5	-14.2	nt	nt	nt
O=C(O)c1cccc2cc(-c3ccccc3)oc(=O)c12	-5.8	-13.1	nt	nt	nt	nt
Cc1nn(C)c(C(=O)N/N=C/c2cccc3ccccc23)c1Cl	-6.5	76.1*	-6.1	-6.0	11.6	38.8
Cc1ccc(S(=O)(=O)N(C)C)cc1NC(=O)COC(=O)C1CCN(S(=O)(=O)c2cccs2)CC1	-4.3	-2.7	nt	nt	nt	nt
Nc1c(O)cccc1C(=O)O	21.0	107.6*	nt	nt	nt	80.4*	Diaphorase 10uM=0.0;Diaphorase 30uM=0.3
Clc1cc(Cl)cc(Nc2ccccc2CN(C/C=C/c2ccc3c(c2)OCO3)Cc2ccccc2)c1	nt	-15.6	nt	nt	nt	nt
CCOC(=O)c1c(-c2ccc(OC)cc2)csc1NC(=O)CCN1C(=O)c2ccccc2C1=O	3.0	61.9*	10.3	2.7	5.7	10.0
c1cc2c3c(cccc3c1)-c1cnccc1-2	-1.6	64.5*	nt	nt	nt	31.6
O=C(NNC(=O)C1CCN(S(=O)(=O)c2ccc(Cl)cc2)CC1)c1ccccc1O	-8.6	-33.5	nt	nt	nt	nt
COc1cc(C(=O)O/N=C2\C=CC(=O)C(C)=C2)cc(OC)c1OC	-7.5	67.8*	-12.9	10.6	40.7	48.8*	Diaphorase 10uM=89.3*;Diaphorase 30uM=89.9*
Cc1ccc2nc(-c3ccc(-c4ccccn4)s3)cn2c1	3.1	64.6*	-41.7	nt	nt	38.9
